Data on 20 compounds can be found in ChEMBL document CHEMBL2040770, “Finger loop inhibitors of the HCV NS5b polymerase. Part II. Optimization of tetracyclic indole-based macrocycle leading to the discovery of TMC647055” (Bioorg Med Chem Lett, 2012).

In series [1] the test system is Hepatitis C virus. Briefly: Antiviral activity against Hepatitic C virus genotype 1b clone ET infected in human Huh7 replicon cells after 72 hrs by luciferase reporter gene assay. The format is functional, organism-based, Hepacivirus hominis. To be noted: Huh-7, 72 h.
A short description of series [2]: Selectivity index, ratio of CC50 for human Huh7 cells to EC50 for Hepatitic C virus genotype 1b clone ET. The format is toxicity, cell-based, Huh-7. To be noted: read-out: Ratio CC50/EC50. The method, boiled down: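 Selectivity index computed in Huh-7 cells as CC50/EC50.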
The nature of series [3]: Metabolic stability in rat liver microsomes assessed as compound metabolized at 5 uM after 15 mins. To be noted: read-out: Drug metabolism. It is filed as ADME, Microsome. Put shortly:
(§1)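 Rat or human liver microsomes incubated with compound at 5 µM for 15 min. Stability is given as % of compound metabolized.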

Series [4] is described as follows: Metabolic stability in human liver microsomes assessed as compound metabolized at 5 uM after 15 mins. It is filed as ADME, Microsome. To be noted: read-out: Drug metabolism. The method, boiled down:
as §1

Series [5] can be described thus: Clearance in Sprague-Dawley rat at 2 mg/kg, iv and 10 mg/kg, po. It is filed as ADME, organism-based. To be noted: in vivo. The method, boiled down:
(§2)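 Male Sprague–Dawley rats (n = 3) given a single iv dose of 2 mg/kg in PEG400/saline 70:30 and a single oral dose of 10 mg/kg in PEG400/2% vitamin E-TPGS. Plasma kinetics were followed to give plasma clearance, Cmax and oral bioavailability.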

Series [6] in a line: Drug uptake in Sprague-Dawley rat liver at 10 mg/kg, po measured after 7 hrs. The settings on record: read-out: Drug uptake. The format is ADME, organism-based. Also noted: dose 10 mg/kg, route oral. Put shortly: (§3)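 Male Sprague–Dawley rats (n = 3) received a single oral dose of 10 mg/kg in PEG400/2% vitamin E-TPGS. Liver concentration was measured 7 h post-dosing, and the liver/plasma concentration ratio was taken at that same 7 h time point.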

A short description of series [7]: Ratio of drug uptake in Sprague-Dawley rat liver to plasma at 10 mg/kg, po measured after 7 hrs. The format is ADME, organism-based. Also noted: dose 10 mg/kg, route oral. Put shortly: as §3
Series [8] in a line: Oral bioavailability in Sprague-Dawley rat at 10 mg/kg. The format is ADME, organism-based. To be noted: in vivo. The method, boiled down:
as §2

A short description of series [9]: Cmax in Sprague-Dawley rat at 10 mg/kg, po. It is filed as ADME, organism-based. Also noted: dose 10 mg/kg, route oral. To be noted: in vivo. Put shortly:
as §2

Series [10] in a line: AUC (0 to infinity) in dog at 10 mg/kg, po. It is filed as ADME, organism-based, Canis lupus familiaris. To be noted: plasma. On the set-up: time infinity, dose 10 mg/kg, route oral. The method, boiled down:
(§4)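 Dogs given a single oral dose of 10 mg/kg. Peak plasma concentration and plasma AUC extrapolated to infinity were determined, reported in µM and µM h.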

In series [11] the test system is Canis familiaris. In words: Volume of distribution at steady state in dog at 10 mg/kg, po. The format is ADME, organism-based, Canis lupus familiaris. To be noted: in vivo. On the set-up: dose 10 mg/kg, route oral.
Series [12] can be described thus: Cmax in dog at 10 mg/kg, po. The format is ADME, organism-based, Canis lupus familiaris. To be noted: in vivo. On the set-up: dose 10 mg/kg, route oral. The method, boiled down:
as §4

Series [13] in a line: Inhibition of cytochrome P450. The format is ADME.
The species entered for series [14] is Rattus norvegicus. In words: Drug metabolism in Sprague-Dawley rat assessed as reactive acyl glucuronides formation. The settings on record: in vivo. The format is ADME, organism-based.
Series [15] can be described thus: Oral bioavailability in dog at 10 mg/kg. The settings on record: in vivo. The format is ADME, organism-based, Canis lupus familiaris.
Series [16] in a line: Plasma clearance in dog at 10 mg/kg, po. The format is ADME, organism-based, Canis lupus familiaris. On the set-up: dose 10 mg/kg, route oral.

`COc1ccc2c(c1)C=C1Cn3c-2c(C2CCCCC2)c2ccc(cc23)C(=O)NS(=O)(=O)N(C)CCCCCCN(C)C1=O` displayed an EC50 in [1] of 160 nM. For the same compound, the selectivity ratio in [2] stood at 150. The metabolised at 0.25 h, 5 µM in series [3] was 46%; in series [4], 99%.

Consider `CN1CCOCCN(C)S(=O)(=O)NC(=O)c2ccc3c(C4CCCCC4)c(n(C)c3c2)-c2ccccc2OCC1=O`, for which the half-maximal effective concentration (EC50) in series [1] turned out to be 190 nM. The clearance in [5] is 128 mL/min/kg. Further, in [6], the concentration at 7 h came out at 1720 ng/mL. The Kp at 7 h in series [7] came to 64. The same compound displayed a bioavailability in series [8] of 21%.

On to `COc1ccc2c(c1)C=C1Cn3c-2c(C2CCCCC2)c2ccc(cc23)C(=O)NS(=O)(=O)N(C)CCN(C)CCNC1=O`, for which the EC50 in series [1] was 550 nM. Also, the selectivity ratio in series [2] was more than 58.

In series [1], `COc1ccc2c(c1)C=C1Cn3c-2c(C2CCCCC2)c2ccc(cc23)C(=O)NS(=O)(=O)NCCN(C)CCNC1=O` yielded an EC50 of 470 nM. The selectivity ratio in series [2] is more than 68. The metabolised at 0.25 h, 5 µM in series [3] was determined as 23%; in series [4], 7%.

`COc1ccc2c(c1)C=C1Cn3c-2c(C2CCCCC2)c2ccc(cc23)C(=O)NS(=O)(=O)N(C)CCOCCN(C)C1=O` [TMC-647055]: a half-maximal response in series [1] (EC50) required 82 nM. Also, the selectivity ratio in [2] is more than 300. Also, the metabolised at 0.25 h, 5 µM came out at 30% in series [3] and 35% in series [4]. The compound also had a clearance in series [5] of 53.3 mL/min/kg. In series [6], the concentration at 7 h was 7800 ng/mL. Moreover, the Kp at 7 h in [7] was 46. Besides, the bioavailability is more than 66% in series [8] and 87% in [15]. Besides, the Cmax in series [9] is 440 ng/mL; in series [12] it was 10.2 µM. This compound also yielded an AUC(0-inf) in series [10] of 25.8 µM·h. Besides, the Vdss in [11] worked out at 0.32 L/kg. Besides, the “inhibition (INH)” value in [13] is “Not Active”. Also, the Drug metabolism entry in series [14] is given as “Not Active”. The compound further gave a CL/F in [16] of 9 mL/min/kg.

For `COc1ccc2c(c1)C=C1Cn3c-2c(C2CCCCC2)c2ccc(cc23)C(=O)NS(=O)(=O)N(C)CCN2CCN(CC2)C1=O`, in series [1], the midpoint of the response, the EC50, lay at 180 nM. The selectivity ratio in series [2] is more than 170. For the same compound, the metabolised at 0.25 h, 5 µM in series [3] was 17%; in series [4], 26%. In [5], this compound had a clearance of 157 mL/min/kg. Besides, the concentration at 7 h in series [6] came out at 299 ng/mL. For the same compound, the Kp at 7 h in series [7] was 108. Further, in series [8], the bioavailability is 3%. Also, the Cmax in series [9] is 6 ng/mL.

In the case of `COc1ccc2c(c1)C[C@@H]1Cn3c-2c(C2CCCCC2)c2ccc(cc23)C(=O)NS(=O)(=O)N(C)CCOCCN(C)C1=O`, the metabolised at 0.25 h, 5 µM worked out at 42% in series [3] and 63% in series [4]. This compound also gave a clearance in [5] of 53.3 mL/min/kg. For the same compound, the concentration at 7 h in series [6] turned out to be 898 ng/mL. Besides, in series [7], the Kp at 7 h was found to be 22. The bioavailability in [8] amounted to 15%.

`COc1ccc2c(c1)C=C1Cn3c-2c(C2CCCCC2)c2ccc(cc23)C(=O)NS(=O)(=O)N(C)CCCCN(C)C1=O` came in with an EC50 in series [1] of 82 nM. Moreover, the selectivity ratio in series [2] was more than 330. In addition, the results for the metabolised at 0.25 h, 5 µM in [3] and in [4] were 26% and 56%, respectively. Further, the clearance in series [5] was 40 mL/min/kg. Moreover, the concentration at 7 h in series [6] amounted to 5000 ng/mL. In series [7], the Kp at 7 h was 23. For the same compound, in [8], the bioavailability worked out at 76%. This compound had a Cmax in series [9] of 800 ng/mL.

Consider `COc1ccc2c(c1)C=C1Cn3c-2c(C2CCCCC2)c2ccc(cc23)C(=O)NS(=O)(=O)N(C)CCCCNC1=O`, for which, in [1], the EC50 came to 912 nM. The selectivity ratio in [2] was more than 40. Further, the metabolised at 0.25 h, 5 µM in [3] stood at 13%; in [4] it was 20%.

Take `COc1ccc2c(c1)C=C1Cn3c-2c(C2CCCCC2)c2ccc(cc23)C(=O)NS(=O)(=O)N(C)CCCN(C)C1=O`: the 50% effective concentration (EC50) in series [1] turned out to be 680 nM. For the same compound, in series [2], the selectivity ratio is 72. Also, the metabolised at 0.25 h, 5 µM turned out to be 28% in series [3] and 18% in series [4].

For `CCN(CC)C1CCN(C(=O)Cn2c(-c3ccc(Cl)cc3)c(C3CCCCC3)c3ccc(C(=O)O)cc32)CC1`, it took 127 nM to reach a half-maximal effect in series [1] (EC50).

The compound `COc1ccc2c(c1)C=C1Cn3c-2c(C2CCCCC2)c2ccc(cc23)C(=O)NS(=O)(=O)NCCCCN(C)C1=O` registered an EC50 in series [1] of 550 nM. Further, the selectivity ratio in series [2] was more than 58. Further, the metabolised at 0.25 h, 5 µM in [3] turned out to be 25%; in series [4] it was 27%.

The compound `COc1ccc2c(c1)C=C1Cn3c-2c(C2CCCCC2)c2ccc(cc23)C(=O)NS(=O)(=O)N(C(C)C)CCCCN(C)C1=O` came in with a concentration for a half-maximal effect (EC50) in series [1] of 330 nM. For the same compound, in [2], the selectivity ratio was more than 100. Further, the metabolised at 0.25 h, 5 µM in series [3] worked out at 12%; in [4], 80%.

With `CN1CCOCCN(C)S(=O)(=O)NC(=O)c2ccc3c(C4CCCCC4)c4n(c3c2)CC(=Cc2cc(F)ccc2-4)C1=O`, it took 72 nM to reach a half-maximal effect in series [1] (EC50). In series [2], the selectivity ratio is more than 250. For the same compound, the metabolised at 0.25 h, 5 µM was determined as 37% in series [3] and 38% in [4]. In series [5], this compound gave a clearance of 61.7 mL/min/kg. Moreover, the concentration at 7 h in series [6] was determined as 6560 ng/mL. In [7], the Kp at 7 h turned out to be 62. The compound further returned a bioavailability in series [8] of 52%. Further, the Cmax in series [9] was 272 ng/mL.

In turn, `COc1ccc2c(c1)C1C[C@]13Cn1c-2c(C2CCCCC2)c2ccc(cc21)C(=O)NS(=O)(=O)N(C)CCOCCN(C)C3=O` (stereo not given in full) returned a 50% effective concentration (EC50) in [1] of 40 nM. Further, the metabolised at 0.25 h, 5 µM in series [3] is 72%; in [4] it was 95%. The same compound showed a clearance in series [5] of 86.7 mL/min/kg. Moreover, the concentration at 7 h in series [6] came out at 3200 ng/mL. Also, the Kp at 7 h in [7] was determined as 38. The compound also came in with a bioavailability in series [8] of 51%.

`CN1CCCCN(C)S(=O)(=O)NC(=O)c2ccc3c(C4CCCCC4)c4n(c3c2)CC(=Cc2ccc(Cl)cc2-4)C1=O`: in [1], the EC50 worked out at 14500 nM. The selectivity ratio in series [2] is more than 2. The metabolised at 0.25 h, 5 µM came to 30% in [3] and 29% in series [4].

In the case of `COc1ccc2c(c1)C=C1Cn3c-2c(C2CCCCC2)c2ccc(cc23)C(=O)NS(=O)(=O)N2CCN(CCNC1=O)CC2`, the EC50 in series [1] turned out to be 860 nM. In addition, in series [2], the selectivity ratio was more than 40. The metabolised at 0.25 h, 5 µM in [3] was 16%; in series [4], 10%.

Take `CN1CCOCCN(C)S(=O)(=O)NC(=O)c2ccc3c(C4CCCCC4)c4n(c3c2)CC(=Cc2cc(Cl)ccc2-4)C1=O`: in [1], the EC50 is 280 nM. In series [2], the selectivity ratio worked out at 150. Further, the metabolised at 0.25 h, 5 µM came to 22% in [3] and 16% in series [4].

As for `COc1ccc2c(c1)C1C[C@@]13Cn1c-2c(C2CCCCC2)c2ccc(cc21)C(=O)NS(=O)(=O)N(C)CCOCCN(C)C3=O` (stereo not given in full), in [1], the concentration giving a half-maximal response (EC50) was 800 nM.

`COc1ccc2c(c1)C=C1Cn3c-2c(C2CCCCC2)c2ccc(cc23)C(=O)NS(=O)(=O)N(C)CCCCCNC1=O` registered an EC50 in series [1] of 130 nM. In series [2], the selectivity ratio is more than 400. The metabolised at 0.25 h, 5 µM in series [3] was 27%; in series [4] it was 32%. Moreover, the clearance in [5] was 70 mL/min/kg. For the same compound, the concentration at 7 h in series [6] was determined as 6320 ng/mL. Also, the concentration ratio (Kp) at 7 h in [7] is 341. The bioavailability in series [8] was 6%. This compound also yielded a Cmax in series [9] of 30 ng/mL.
